Measured values reported in ChEMBL document CHEMBL2321773, “Colloidal aggregation causes inhibition of G protein-coupled receptors” (J Med Chem, 2013).
Calls of active or inactive are those of the source. No cut-off for these calls is given here.

Columns and labels:
Vasopressin V2 receptor [1] = target: T1, Vasopressin V2 receptor (Homo sapiens, UniProt P30518); experiment: Inhibition of vasopressin V2 receptor (unknown origin) assessed as change in intracellular calcium levels incubated with compound treated with Tween-80 by fluorometric analysis; type: functional, cell-based
[2] = target: T2, C-C chemokine receptor type 4 (Homo sapiens, UniProt P51679); experiment: (§1) Inhibition of CCL22-stimulated CCR4 in human HTLA cells pre-incubated for 20 mins with centrifuged compound solution measured on day 4 by beta arrestin-recruitment mediated luciferase reporter gene assay; type: cell-based
T2 sequence (P51679 whole entry): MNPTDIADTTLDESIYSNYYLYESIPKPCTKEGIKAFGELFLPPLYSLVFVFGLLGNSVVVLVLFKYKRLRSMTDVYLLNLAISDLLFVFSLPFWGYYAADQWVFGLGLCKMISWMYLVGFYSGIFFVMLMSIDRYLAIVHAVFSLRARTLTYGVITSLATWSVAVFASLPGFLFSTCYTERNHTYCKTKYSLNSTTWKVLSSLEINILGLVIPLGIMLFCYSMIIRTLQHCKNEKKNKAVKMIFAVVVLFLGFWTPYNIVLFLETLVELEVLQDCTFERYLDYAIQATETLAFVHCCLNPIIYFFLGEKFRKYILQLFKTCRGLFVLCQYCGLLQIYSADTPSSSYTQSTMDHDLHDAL
In short: (§2)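 HTLA cells (stable β-arrestin2-TEV protease fusion, tTA-dependent firefly luciferase) transfected by CaPO4 with receptor-V2-tTA construct; next day plated 20 000 cells/well in 1% dialyzed FBS; day 3 serum-free DMEM; compound 0.001 nM–100 μM final in HBSS/20 mM HEPES pH 7.4 for 20 min, then 1 μM agonist overnight, 37 °C; day 4 luminescence after Bright-Glo 30 min; normalized to vehicle and reference; sigmoidal fit.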

Vasopressin V2 receptor [3] = target: T1, Vasopressin V2 receptor; experiment: Inhibition of vasopressin V2 receptor (unknown origin) assessed as change in intracellular calcium levels treated with centrifuged compound solution by fluorometric analysis; type: functional, cell-based
[4] = target: T2, C-C chemokine receptor type 4; experiment: Inhibition of CCL22-stimulated CCR4 in human HTLA cells pre-incubated for 20 mins with Tween-80-treated compound solution measured on day 4 by beta arrestin-recruitment mediated luciferase reporter gene assay
Vasopressin V2 receptor [5] = target: T1, Vasopressin V2 receptor; experiment: Inhibition of vasopressin-stimulated vasopressin V2 receptor in human HTLA cells pre-incubated for 20 mins with Tween-80-treated compound solution measured on day 4 by beta arrestin-recruitment mediated luciferase reporter gene assay; type: cell-based
In short: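 Transfected HTLA β-arrestin/tTA-luciferase reporter cells were kept serum-free on day 3 and given compound (0.001 nM–100 μM final, pH 7.4 HEPES-HBSS buffer) for 20 min. They were then stimulated with 1 μM vasopressin overnight at 37 °C. Media was removed before day-4 luciferase read; normalized to vehicle/reference, sigmoidal regression.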

[6] = target: T2, C-C chemokine receptor type 4; experiment: Inhibition of CCL22-stimulated CCR4 in human HTLA cells pre-incubated for 20 mins measured on day 4 by beta arrestin-recruitment mediated luciferase reporter gene assay
Vasopressin V2 receptor [7] = target: T1, Vasopressin V2 receptor; experiment: Inhibition of vasopressin-stimulated vasopressin V2 receptor in human HTLA cells pre-incubated for 20 mins measured on day 4 by beta arrestin-recruitment mediated luciferase reporter gene assay; type: cell-based
Vasopressin V2 receptor [8] = target: T1, Vasopressin V2 receptor; experiment: Inhibition of vasopressin-stimulated vasopressin V2 receptor in human HTLA cells pre-incubated for 20 mins with centrifuged compound solution measured on day 4 by beta arrestin-recruitment mediated luciferase reporter gene assay
[9] = target: T3, C-C chemokine receptor type 4 (Homo sapiens) (UniProt P51679); experiment: as §1; type: cell-based; in short: as §2
T3 sequence (whole entry): T2 sequence (P51679 whole entry)

[10] = target: T2, C-C chemokine receptor type 4; experiment: Inverse agonist activity at CCR4 in human HTLA cells assessed as depression of basal activity incubated for 20 mins by beta arrestin-recruitment mediated luciferase reporter gene assay in absence of CCL22; type: cell-based
In short: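 β-Arrestin recruitment luciferase reporter in transfected HTLA cells without CCL22 agonist. Compounds ranged 0.001 nM to 100 μM final in HBSS/HEPES pH 7.4 buffer, with 20 min exposure in serum-free DMEM. Luminescence read on day 4.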

Cruzipain [11] = target: T4, Cruzipain (Trypanosoma cruzi, UniProt P25779); experiment: Inhibition of Trypanosoma cruzi cruzaine using Z-Phe-Arg-aminomethylcoumarin as substrate incubated for 5 mins by spectrofluorimetric analysis in absence of Tween-80
In short: (§3)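 Cruzain at 0.4 nM final in 0.1 M sodium acetate pH 5.5 with 5 mM DTT and 1% DMSO. Compound preincubated with enzyme for 5 min, then 2.5 μM Z-FR-AMC added. Fluorescence increase (ex 355/em 460 nm) monitored for 5 min. Duplicate wells, two separate experiments. IC50 from variable-slope sigmoidal fit.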

[12] = Inhibition of AmpC beta lactamase (unknown origin) incubated for 5 mins by UV-Vis spectrophotometric analysis in absence of Triton X-100
Cruzipain [13] = target: T4, Cruzipain; experiment: Inhibition of Trypanosoma cruzi cruzaine using Z-Phe-Arg-aminomethylcoumarin as substrate incubated for 5 mins by spectrofluorimetric analysis in presence of Tween-80; in short: as §3
[14] = Inhibition of AmpC beta lactamase (unknown origin) incubated for 5 mins by UV-Vis spectrophotometric analysis in presence of Triton X-100
[15] = target: T5, C-X-C chemokine receptor type 1 (Homo sapiens) (UniProt P25024); experiment: Inhibition of CX3CL1-stimulated CX3CR1 in human HTLA cells pre-incubated for 20 mins with centrifuged compound solution measured on day 4 by beta arrestin-recruitment mediated luciferase reporter gene assay
T5 sequence (whole entry): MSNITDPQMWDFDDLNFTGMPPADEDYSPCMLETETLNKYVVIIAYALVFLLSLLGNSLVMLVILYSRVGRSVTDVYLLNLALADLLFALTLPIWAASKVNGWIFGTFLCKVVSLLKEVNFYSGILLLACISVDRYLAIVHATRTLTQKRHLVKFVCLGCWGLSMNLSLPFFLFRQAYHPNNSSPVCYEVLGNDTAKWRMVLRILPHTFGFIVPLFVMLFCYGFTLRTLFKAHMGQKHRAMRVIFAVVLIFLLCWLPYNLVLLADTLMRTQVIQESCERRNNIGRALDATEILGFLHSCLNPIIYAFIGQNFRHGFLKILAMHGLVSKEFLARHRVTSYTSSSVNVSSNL

[16] = Inhibition of AmpC beta lactamase (unknown origin) at 10 uM incubated for 5 mins in presence of vasopressin
In short: (§4)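 AmpC β-lactamase (1 nM) in 50 mM potassium phosphate pH 7.0 at room temperature; compound at 10 μM final from 10 mM DMSO stock, with or without 5 min preincubation with 1 μM vasopressin; enzyme incubated with sample 5 min, reaction started with 69 μM CENTA; absorbance change at 405 nm followed 2.5 min; quadruplicate.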

[17] = Inhibition of AmpC beta lactamase (unknown origin) at 10 uM incubated for 5 mins; in short: as §4

T4 sequence (P25779 whole entry): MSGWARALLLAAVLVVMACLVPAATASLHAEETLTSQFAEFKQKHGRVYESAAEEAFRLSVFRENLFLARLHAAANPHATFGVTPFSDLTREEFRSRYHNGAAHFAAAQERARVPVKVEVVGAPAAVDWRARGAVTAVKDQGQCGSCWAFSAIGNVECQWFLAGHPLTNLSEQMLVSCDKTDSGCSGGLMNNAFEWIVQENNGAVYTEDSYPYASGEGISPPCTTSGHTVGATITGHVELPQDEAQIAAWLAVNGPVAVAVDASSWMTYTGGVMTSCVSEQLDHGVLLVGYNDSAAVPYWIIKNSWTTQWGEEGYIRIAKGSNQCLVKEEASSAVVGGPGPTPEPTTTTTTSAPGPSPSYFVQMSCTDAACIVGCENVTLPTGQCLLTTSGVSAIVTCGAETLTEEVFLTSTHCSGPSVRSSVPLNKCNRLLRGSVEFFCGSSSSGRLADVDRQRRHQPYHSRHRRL
T1 sequence (P30518 whole entry): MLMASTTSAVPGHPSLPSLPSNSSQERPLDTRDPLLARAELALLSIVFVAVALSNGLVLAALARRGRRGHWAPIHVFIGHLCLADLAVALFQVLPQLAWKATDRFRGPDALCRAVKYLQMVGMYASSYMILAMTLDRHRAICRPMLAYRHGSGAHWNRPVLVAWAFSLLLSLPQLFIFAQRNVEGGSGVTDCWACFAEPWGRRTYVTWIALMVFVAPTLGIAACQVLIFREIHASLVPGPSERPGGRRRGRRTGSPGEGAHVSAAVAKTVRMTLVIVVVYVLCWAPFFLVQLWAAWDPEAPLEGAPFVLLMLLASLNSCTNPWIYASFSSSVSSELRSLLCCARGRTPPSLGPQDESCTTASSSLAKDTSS

| SMILES | inhibition (Vasopressin V2 receptor [1]) | inhibition (Vasopressin V2 receptor [3]) | inhibition [9] | IC50 (Cruzipain [11]) | IC50 [12] | IC50 (Cruzipain [13]) | IC50 [14] | inhibition [15] | further results |
| --- | --- | --- | --- | --- | --- | --- | --- | --- | --- |
| CCC(C)n1ncn(-c2ccc(N3CCN(c4ccc(OCC5COC(Cn6cncn6)(c6ccc(Cl)cc6Cl)O5)cc4)CC3)cc2)c1=O (stereo not drawn) [ITRACONAZOLE] | Active | Active |  |  |  |  |  |  | IC50 [2]: 7.2 µM; IC50 [4]: 12.6 µM; IC50 (Vasopressin V2 receptor [5]): 6.31 µM; IC50 [6]: 0.501 µM; IC50 (Vasopressin V2 receptor [7]): 0.794 µM; IC50 (Vasopressin V2 receptor [8]): 11.9 µM |
| Clc1ccccc1C(c1ccccc1)(c1ccccc1)n1ccnc1 [CLOTRIMAZOLE] | Active | Active | inactive |  |  |  |  |  | inhibition (Vasopressin V2 receptor [5]): inactive; IC50 [10]: 1.6 µM |
| O=c1cc(-c2ccc(O)c(O)c2)oc2cc(O)cc(O)c12 [LUTEOLIN] |  |  |  | 27.3 µM | 21.9 µM | 156 µM | > 100 µM |  |  |
| O=c1c(O)c(-c2ccc(O)c(O)c2)oc2cc(O)cc(O)c12 |  |  |  |  |  |  |  | inactive |  |
| O=C1OC(c2cc(I)c(O)c(I)c2)(c2c(I)cc(O)cc2I)c2ccccc21 (stereo not drawn) | Active | Active | inactive |  |  |  |  | inactive | inhibition [16]: 7%; inhibition [17]: 77% |
| O=c1c(-c2ccc(O)cc2)coc2cc(O)cc(O)c12 [GENISTEIN] |  |  |  | 82.7 µM | 16.7 µM | > 400 µM | > 100 µM |  |  |
